Compound activity: PubChem BioAssay, Sanford-Burnham Center for Chemical Genomics
G6PDH counter – counter-screen for G6PDH assay hits: L. mesenteroides G6PDH inhibition. Purified L. mesenteroides G6PDH, diaphorase/resazurin coupled fluorescence, 45 min. 0.12% of 200,000 active. inhibition, % at 5 µM; in the data active = inhibition above about 50%
Diaphorase inh – diaphorase inhibition or chemical oxidation counter-screen; 0.69% of 190,000 active; inhibition, % at 20 µM; diaphorase resazurin-to-resorufin fluorescence, NADH, 16 min; bacterial (C. kluyveri) enzyme, not human;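 active = primary screen inhibition at 20 µM above a set limit, cut at about 50% in these data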;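 also: plate controls were DMSO with full reaction for no effect and wells lacking NADH for full effect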
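Assay system: diaphorase enzyme from Clostridium kluyveri. Quantity: enzyme working solution with 0.14 U/mL diaphorase. Schedule: reaction incubation of 16 min at room temperature. Technique: resorufin fluorescence, excitation 544 nm, emission 590 nm. Controls: No-NADH positive control and DMSO neutral control.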
PfG6PD inh – PfG6PD (Plasmodium falciparum) enzyme inhibition | PfGluPho enzyme, NADPH resazurin-diaphorase fluorescence | inhibition, % at 20 µM | 0.78% of 350,000 active | AID 504690;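 active = inhibition reaching at least a set limit at 20 µM in the primary screen, cut at about 59% in these data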;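 also: 0% = DMSO wells with substrate and 100% = DMSO wells lacking glucose-6-phosphate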
HKDC1 inh – HKDC1 (human) hexokinase inhibition; Q2TB90; recombinant HKDC1, G6PDH/diaphorase resazurin coupled fluorescence; inhibition, % at 20 µM; 0.16% of 340,000 active;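 active = inhibition above about 35% when tested at 20 µM, limit read from the data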;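 also: plate controls were DMSO wells with enzyme for no effect and DMSO wells lacking enzyme for full effect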
Target sequence (Q2TB90 whole entry, looked up): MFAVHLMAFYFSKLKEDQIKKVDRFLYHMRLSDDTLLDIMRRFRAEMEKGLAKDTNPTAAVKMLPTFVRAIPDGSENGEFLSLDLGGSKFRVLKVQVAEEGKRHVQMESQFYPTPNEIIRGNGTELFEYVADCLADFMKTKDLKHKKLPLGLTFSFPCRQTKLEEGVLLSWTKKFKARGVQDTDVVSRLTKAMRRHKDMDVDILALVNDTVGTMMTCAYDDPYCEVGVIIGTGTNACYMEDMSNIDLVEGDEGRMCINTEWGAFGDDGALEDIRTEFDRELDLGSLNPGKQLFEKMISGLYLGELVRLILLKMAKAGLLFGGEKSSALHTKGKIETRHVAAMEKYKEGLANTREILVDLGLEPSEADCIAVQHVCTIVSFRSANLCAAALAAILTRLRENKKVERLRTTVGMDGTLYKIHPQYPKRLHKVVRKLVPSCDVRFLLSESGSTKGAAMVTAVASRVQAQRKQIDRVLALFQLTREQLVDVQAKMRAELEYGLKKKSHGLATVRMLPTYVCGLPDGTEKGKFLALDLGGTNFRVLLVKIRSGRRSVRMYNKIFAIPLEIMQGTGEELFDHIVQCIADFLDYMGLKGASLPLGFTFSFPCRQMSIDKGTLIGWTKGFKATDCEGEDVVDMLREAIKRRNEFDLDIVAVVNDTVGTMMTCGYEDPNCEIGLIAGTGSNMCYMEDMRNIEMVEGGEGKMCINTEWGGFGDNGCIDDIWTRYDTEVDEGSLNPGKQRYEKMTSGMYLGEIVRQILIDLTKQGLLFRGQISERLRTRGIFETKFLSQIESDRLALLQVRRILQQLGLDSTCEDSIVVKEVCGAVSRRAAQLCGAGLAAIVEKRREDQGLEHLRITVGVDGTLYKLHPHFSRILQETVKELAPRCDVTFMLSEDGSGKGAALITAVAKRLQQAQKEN
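test system = in-house recombinant HK5 (HKDC1) enzyme | amount = HKDC1 at 5 µg/mL | control set = DMSO-enzyme wells negative, buffer-substituted wells positive | compound = one dose of 20 µM, 1% DMSO | schedule = reaction time 90 min, room temperature, protected from light | technique = resorufin fluorescence at 613 nm | reagent = glucose with 1 mM ATP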
* = called active by the depositor. Shown are actives, neighbours in structure and some others; about 1.3% of the full set was active somewhere.

Screening Cc1ccc(Nc2c([N+](=O)[O-])ccc3c2=NC2(CCCCC2)N=3)cc1 returned G6PDH counter 10, Diaphorase inh 51*, PfG6PD inh 28 and HKDC1 inh 17.
Cc1ccc(C(=O)NC(=S)NNC(=O)CCN2CCOCC2)cc1 was read as G6PDH counter -7, Diaphorase inh 67*, PfG6PD inh -21 and HKDC1 inh -5.
`CCc1ccc2[nH]c(=O)c(C(c3nnnn3CC3CCCO3)N3CCCc4ccccc43)cc2c1` (configuration not stated) gave G6PDH counter 19, Diaphorase inh 68*, PfG6PD inh 15 and HKDC1 inh 3.
COc1ccc(S(=O)(=O)N2CCC(C(=O)NCCC(=O)NC3CC3)CC2)cc1 was read as PfG6PD inh -10 and HKDC1 inh -7.
Screening Cc1ccc(S(=O)(=O)N2CCC[C@H]2C(=O)OCC(=O)Nc2ccc3c(c2)OCO3)cc1 returned PfG6PD inh 20 and HKDC1 inh 7.
`CN=c1scc(-c2ccccc2F)n1/N=C/c1ccc(O)c(O)c1O` gave G6PDH counter 5, Diaphorase inh 68*, PfG6PD inh 40 and HKDC1 inh 19.
Screening COc1cc(CN2CCN(C(=O)CC(C)C)CC2)cc(OC)c1O returned G6PDH counter 53*, Diaphorase inh 39, PfG6PD inh -3 and HKDC1 inh -12.
For CCOC(=O)NC1(Nc2ccc(C)cc2)Oc2ccccc2O1 the results were G6PDH counter 17, Diaphorase inh 54*, PfG6PD inh 25 and HKDC1 inh -8.
O=c1c2c([N+](=O)[O-])cc([N+](=O)[O-])cc2sn1-c1ccc(Br)cc1 was read as G6PDH counter -4, Diaphorase inh 67*, PfG6PD inh 121* and HKDC1 inh 7.
c1coc(C2Nc3cccc4cccc(c34)N2)c1 was read as G6PDH counter 21 and Diaphorase inh 70*.
Cc1cc(N)ccc1N1CCCC1 was read as G6PDH counter 30, Diaphorase inh 14, PfG6PD inh 88* and HKDC1 inh 15.
Screening Cc1ccc(S(=O)(=O)NCc2cccnc2)cc1C(=O)NC1CCCCC1 returned PfG6PD inh -2 and HKDC1 inh 5.
Screening Cc1ccc(-n2cccc2/C=C2\C(=N)N3N=C(c4ccco4)SC3=NC2=O)cc1 returned G6PDH counter -2, Diaphorase inh 56*, PfG6PD inh -23 and HKDC1 inh 14.
Cc1cc(C)n2cc(CSc3nnnn3-c3ccccc3)nc2n1 was read as G6PDH counter 5, Diaphorase inh 1, PfG6PD inh 7 and HKDC1 inh 3.
For Cc1cc(NC(=O)CCN2CCCCC2)ccc1Br the results were PfG6PD inh -12 and HKDC1 inh -2.
`CCOc1ccc(C(=O)Nc2cccc3ncccc23)cc1Cl` gave PfG6PD inh 19 and HKDC1 inh -6.
N#C/C(=C\c1ccc(O)c([N+](=O)[O-])c1)c1nc2ccccc2s1 was read as G6PDH counter 5, Diaphorase inh 97*, PfG6PD inh -3 and HKDC1 inh 11.
For Cc1cnc(NC(=O)c2sc3ccccc3c2Cl)s1 the results were G6PDH counter -3, Diaphorase inh 1, PfG6PD inh 57 and HKDC1 inh -3.
Screening C=CCc1cc(/C=C/c2nc(O)c([N+](=O)[O-])c(=O)[nH]2)cc(OC)c1O returned G6PDH counter 5, Diaphorase inh 71*, PfG6PD inh 30 and HKDC1 inh 11.
Screening COc1ccc(CCN2CC(C(=O)NCCc3ccccn3)CCC2=O)cc1 (configuration not stated) returned PfG6PD inh -13 and HKDC1 inh -1.
Screening COc1cc(/C=C(\C#N)c2nc3ccccc3s2)cc([N+](=O)[O-])c1O returned G6PDH counter 6, Diaphorase inh 85*, PfG6PD inh -9 and HKDC1 inh 20.
Screening C=CCOc1ccc(CNc2ccc3[nH]c(=O)[nH]c3c2)cc1 returned G6PDH counter 18, PfG6PD inh 42 and HKDC1 inh 6.
`c1csc(-c2nn3c(Cn4nnc5ccccc54)nnc3s2)c1` gave G6PDH counter -7, Diaphorase inh 8, PfG6PD inh 53 and HKDC1 inh -4.
`COc1ccccc1N1CCN(Cc2ccc(O)c3ncccc23)CC1` gave G6PDH counter 29, Diaphorase inh 57*, PfG6PD inh -16 and HKDC1 inh -7.
